The values below come from paper PMC9662946 (Clinical Cancer Research, 2022).

The structures appear in SMILES notation. Entries after “also recorded” stand apart in the source; their conditions may differ.

Series [1] has as its system patients with advanced solid tumors. The series can be described thus: Phase I safety and tolerability: AEs, SAEs, DLTs. In kind it is in vivo, human.
Series [2] in a line: Plasma pharmacokinetics of AZD8186 and metabolite M1. Format: in vivo, human. Conditions: for Effect of the combination partner on the PK of AZD8186 (Cmax, AUC): drug–drug interaction analysis versus AZD8186 monotherapy.
The subject of series [3] is pAKT (S473), pAKT (T308), pGSK3β. As to the kind of experiment: PD biomarkers of PI3Kβ inhibition in platelet-rich plasma. In kind it is in vivo, human. Conditions: pooled 60-mg and 120-mg BID monotherapy cohorts.
In the next series the test system is pAKT (S473) and pPRAS40. The series can be described thus: IHC of paired tumor biopsies. Format: in vivo, human. Conditions: six patients, 120-mg BID monotherapy dose expansion. The method in brief: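 Paired fresh biopsies from patients with PTEN-deficient/mutated mCRPC or TNBC, taken at screening and in week 2 after ≥3 consecutive dosing days (preferably 2–4 h post-dose; days 11 or 12 on 5:2, days 11–14 continuous). IHC for pAKT (S473) and pPRAS40 on three non-consecutive sections. Digital image analysis scored membranous pAKT and cytosolic pPRAS40 intensity as H-scores, with percent change from baseline.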

In another series the test system is advanced solid tumors. The series can be described thus: Tumor response by RECIST 1.1. Format: in vivo, human. The method in brief: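 Imaging at baseline and every 6 weeks (every 12 weeks for mCRPC) until discontinuation or consent withdrawal. Patients with measurable disease were classed as complete response, partial response, stable disease or progressive disease under RECIST 1.1. Results were summarised descriptively, with percent change from baseline in target lesions.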

Another series concerns PI3Kβ. The conditions noted are these: cited from earlier work.
The mark [4] stands for this setting: non-prostate cancer, dose finding.
The mark [5] stands for this setting: combined with AZD8186, dose expansion.
Setting [6] is: combined with AZD8186, dose finding.

As a reminder, the half-life is how long it takes for the measured level to halve. The term IC50 denotes the concentration that inhibits the measured activity by half. In the case of `C[C@@H](Nc1cc(F)cc(F)c1)c1cc(C(=O)N(C)C)cc2c(=O)cc(N3CCOCC3)oc12` [AZD8186, (R)-8-(1-(3,5-difluorophenylamino)ethyl)-N,N-dimethyl-2-morpholino-4-oxo-4H-chromene-6-carboxamide], in series [1] (dose expansion), the “Any AE” value is 19 (95.0) n (%), the “Any AE causally related to AZD8186 only” value is recorded as 11 (55.0) n (%), the “Any AE leading to discontinuation of AZD8186” value is reported as 1 (5.0) n (%) and the “Any AE leading to dose modification of AZD8186” value was 0 n (%). Further, in series [1] (dose expansion), the “Any SAE (including deaths)” value is 4 (20.0) n (%); the “Any SAE (including deaths), causally related to AZD8186 only” value was 2 (10.0) n (%); the “Any SAE causing discontinuation of AZD8186” value is listed as 0 n (%); the “Any SAE causing discontinuation of AZD8186, causally related to AZD8186 only” value was 0 n (%). Besides, in series [1] (dose expansion), the “Any grade ≥3 AE” value is listed as 8 (40.0) n (%), the “Any grade ≥3 AE causally related to AZD8186 only” value is 3 (15.0) n (%), the Death is given as 0 n (%) and the “Death causally related to AZD8186 only” value was 0 n (%). For the same compound, in series [1] (dose expansion), the “Dose interruption of AZD8186, patients” value was 35.0% and the “Dose reduction of AZD8186, patients” value was “No dose reductions”. In series [1] (dose finding), the “Anemia, grade ≥3 causally related AE, patients” value was 4.8%; the “Any AE” value is reported as 63 (100.0) n (%); the “Any AE causally related to AZD8186 only” value was 55 (87.3) n (%); the “Any AE leading to discontinuation of AZD8186” value is recorded as 11 (17.5) n (%). Further, in series [1] (dose finding), the “Any AE leading to dose modification of AZD8186” value is given as 10 (15.9) n (%); the “Any SAE (including deaths)” value was 23 (36.5) n (%); the “Any SAE (including deaths), causally related to AZD8186 only” value is listed as 10 (15.9) n (%); the “Any SAE causing discontinuation of AZD8186” value is listed as 6 (9.5) n (%). Also, in series [1] (dose finding), the “Any SAE causing discontinuation of AZD8186, causally related to AZD8186 only” value was 5 (7.9) n (%); the “Any grade ≥3 AE” value was 39 (61.9) n (%); the “Any grade ≥3 AE causally related to AZD8186 only” value was 20 (31.7) n (%); the “Aspartate aminotransferase increase, grade ≥3 causally related AE, patients” value worked out at 4.8%. In addition, in series [1] (dose finding), the “Colitis, grade ≥3 causally related AE, patients” value turned out to be 4.8%; the Death is on record as 0 n (%); the “Death causally related to AZD8186 only” value is 0 n (%); the “Diarrhea, AE causally related to AZD8186, patients” value was 41.3%. In series [1] (dose finding), the “Fatigue, AE causally related to AZD8186, patients” value came out at 22.2%; the “Hypophosphatemia, grade ≥3 causally related AE, patients” value is listed as 4.8%; the “Maculo-papular rash, grade ≥3 causally related AE, patients” value is on record as 4.8%; the “Nausea, AE causally related to AZD8186, patients” value was 27.0%. Further, in series [1] (dose finding), the “Vomiting, AE causally related to AZD8186, patients” value was found to be 23.8%. Further, in series [1] (dose finding, whole arm), the “Dose interruption of AZD8186, patients” value worked out at 49.2%; the “Dose interruption of AZD8186 related to AEs, patients” value is 38.1%; the “Dose reduction of AZD8186, patients” value was 17.5%. Moreover, the Tolerability result in series [1] (monotherapy dose expansion, 60-mg BID (5:2) and 120-mg BID (continuous)) is “well tolerated”. In addition, the “Patients who experienced a DLT” value in series [1] (monotherapy dose finding, 53 evaluable for DLTs) amounted to 7.5%. Further, in series [2] (human, plasma, oral, terminal elimination half-life, overall range, after a single dose), the half-life is 84 to 828 min. Further, the “Effect on the PK of abiraterone acetate” value in series [2] (in vivo) was “little effect”. In addition, the “Cmax and AUC versus dose” value in series [2] (single- and multiple-dose administration) was “dose proportional; also recorded: increased with dose”. In series [3], the “pAKT (S473), pAKT (T308), and pGSK3β in platelet-rich plasma” value is given as “Substantial reductions”. Moreover, in the series on pAKT (S473) and pPRAS40, the “Patients with substantial reduction in pAKT (S473) membrane fraction” value is listed as “all six patients” and the “Patients with substantial reduction in pPRAS40” value is listed as “five of the six patients”. The “Duration of RECIST 1.1 partial response” value in the series on advanced solid tumors (dose finding) turned out to be 372 days. In addition, in the series on advanced solid tumors (setting [4]), the “RECIST 1.1 best objective response stable disease, patients” value is given as 38.9% and the “RECIST 1.1 disease progression, patients” value was found to be 55.6%. In the series with advanced solid tumors (non-prostate cancer, dose finding (120-mg BID; 2:5)), the “RECIST 1.1 confirmed partial response, patients” value came out at 5.6%. Besides, the “RECIST 1.1 disease progression, patients” value in the series on advanced solid tumors (prostate cancer, dose expansion) was 25.0%. In addition, in the series on advanced solid tumors (prostate cancer, dose finding), the “RECIST 1.1 best objective response stable disease, patients” value worked out at 37.5% and the “RECIST 1.1 disease progression, patients” value was found to be 62.5%. In addition, in the series on PI3Kβ, the concentration for half-maximal inhibition (IC50) was 4 nM.

On to `CC(=O)O[C@H]1CC[C@@]2(C)C(=CC[C@@H]3[C@@H]2CC[C@]2(C)C(c4cccnc4)=CC[C@@H]32)C1` [Abiraterone acetate, abiraterone acetate, reference compound], for which, in series [1] (setting [5]), the “Dose interruption of the combination partner, patients” value is on record as 72.2% and the “Dose reduction of the combination partner, patients” value came out at 33.3%. Also, in series [1] (setting [6]), the “Dose interruption of the combination partner, patients” value came to 56.3% and the “Dose reduction of the combination partner, patients” value came to 18.8%. Also, the “Effect of the combination partner on the PK of AZD8186 (Cmax, AUC)” value in series [2] is “little or no effect”.

In the case of `CNC(=O)c1cccc(-c2ccc3c(N4CCOC[C@@H]4C)nc(N4CCOC[C@@H]4C)nc3n2)c1` [Vistusertib, vistusertib, reference compound], in series [1] (setting [6]), the “Dose interruption of the combination partner, patients” value stood at 60.0% and the “Dose reduction of the combination partner, patients” value is given as 23.3%. For the same compound, the “Effect of the combination partner on the PK of AZD8186 (Cmax, AUC)” value in series [2] is listed as “not affected”.

For the compound `C[C@]12C=CC(=O)C=C1CC[C@@H]1[C@@H]2C(=O)C[C@@]2(C)[C@H]1CC[C@]2(O)C(=O)CO` [prednisone, reference compound], in series [1] (setting [5]), the “Dose interruption of the combination partner, patients” value is given as 77.8% and the “Dose reduction of the combination partner, patients” value came to 22.2%. Further, in series [1] (setting [6]), the “Dose interruption of the combination partner, patients” value was found to be 56.3% and the “Dose reduction of the combination partner, patients” value is 18.8%.
